Measurements as given in ChEMBL document CHEMBL1148638, “Aminopyridine-based c-Jun N-terminal kinase inhibitors with cellular activity and minimal cross-kinase activity” (J Med Chem, 2006).
pKi: −log10 of the molar value.

What was measured:
[1] = target: Tyrosine-protein kinase ABL1 (Homo sapiens, UniProt P00519); assay: Inhibition of Abl
Outline: (§1)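 Recombinant tyrosine kinases were incubated 1 h with biotinylated peptide (0.5 µM), ATP (10 µM to 1 mM) and inhibitor in 2% DMSO. Buffer was 50 mM Hepes pH 7.4 with MgCl2, MnCl2 and vanadate. Detection was HTRF: Eu anti-pY antibody plus streptavidin-APC, read 60 min later. IC50 came from titration curves, converted to Ki by Cheng-Prusoff.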

Activated CDC42 kinase 1 = Activated CDC42 kinase 1 (Homo sapiens, UniProt Q07912); assay: Inhibition of CDC42
Outline: (§2)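 Recombinant kinases were commercial, or baculovirus-expressed and purified by His-tag or GST affinity. Each was incubated 1 h with biotinylated substrate peptide (2 µM), γ-[33P]-ATP (5 µM) and inhibitor (3-10000 nM, 2% DMSO) in 25 mM Hepes pH 7.5, 10 mM MgCl2, Na3VO4. Reactions were stopped with EDTA/NaCl and read by streptavidin FlashPlate capture. IC50 came from titrations, converted to Ki by Cheng-Prusoff.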

[2] = target: T1, Calcium/calmodulin-dependent protein kinase type IV (Homo sapiens, UniProt Q16566); assay: Inhibition of CaMK4; outline: as §2
T1 sequence (Q16566 whole entry): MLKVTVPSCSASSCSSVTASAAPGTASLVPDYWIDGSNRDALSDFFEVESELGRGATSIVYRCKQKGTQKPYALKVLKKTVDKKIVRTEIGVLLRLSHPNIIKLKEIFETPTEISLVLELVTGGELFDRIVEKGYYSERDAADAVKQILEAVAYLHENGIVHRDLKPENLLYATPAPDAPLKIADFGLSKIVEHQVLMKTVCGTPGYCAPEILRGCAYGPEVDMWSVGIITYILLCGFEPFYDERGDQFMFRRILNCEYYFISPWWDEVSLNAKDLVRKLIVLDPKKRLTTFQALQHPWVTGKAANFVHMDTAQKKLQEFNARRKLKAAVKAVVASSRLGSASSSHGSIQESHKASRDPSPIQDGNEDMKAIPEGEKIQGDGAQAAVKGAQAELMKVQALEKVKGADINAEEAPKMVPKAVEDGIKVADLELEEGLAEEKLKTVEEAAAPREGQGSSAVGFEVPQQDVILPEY

[3] = target: Receptor tyrosine-protein kinase erbB-2 (Homo sapiens, UniProt P04626); assay: Inhibition of ErbB2; outline: as §1
[4] = target: Vascular endothelial growth factor receptor 1 (Homo sapiens, UniProt P17948); assay: Inhibition of Flt1; outline: as §1
[5] = target: Tyrosine-protein kinase Fyn (Homo sapiens, UniProt P06241); assay: Inhibition of Fyn; outline: as §1
[6] = target: Tyrosine-protein kinase JAK2 (Homo sapiens, UniProt O60674); assay: Inhibition of JAK2; outline: as §1
[7] = target: Tyrosine-protein kinase JAK3 (Homo sapiens, UniProt P52333); assay: Inhibition of JAK3; outline: as §1
[8] = target: T2, Serine/threonine-protein kinase Sgk1 (Homo sapiens, UniProt O00141); assay: Inhibition of SGK
T2 sequence (O00141 whole entry): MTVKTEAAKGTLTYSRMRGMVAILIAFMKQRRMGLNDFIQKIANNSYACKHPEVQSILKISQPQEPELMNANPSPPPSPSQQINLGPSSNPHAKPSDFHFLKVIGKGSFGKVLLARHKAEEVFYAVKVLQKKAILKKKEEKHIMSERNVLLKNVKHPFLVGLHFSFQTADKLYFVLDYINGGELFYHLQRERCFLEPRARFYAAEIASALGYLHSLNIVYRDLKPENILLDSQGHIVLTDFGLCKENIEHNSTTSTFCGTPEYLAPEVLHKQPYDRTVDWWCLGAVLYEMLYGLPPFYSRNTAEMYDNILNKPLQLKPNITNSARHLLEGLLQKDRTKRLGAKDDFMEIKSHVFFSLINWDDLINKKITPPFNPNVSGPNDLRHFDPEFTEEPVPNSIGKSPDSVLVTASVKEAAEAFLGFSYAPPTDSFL

[9] = target: Tyrosine-protein kinase Lyn (Homo sapiens, UniProt P07948); assay: Inhibition of Lyn; outline: as §1
[10] = target: Serine/threonine-protein kinase pim-2 (Homo sapiens, UniProt Q9P1W9); assay: Inhibition of Pim2
[11] = target: Death-associated protein kinase 3 (Homo sapiens, UniProt O43293); assay: Inhibition of ZipK
[12] = target: Mast/stem cell growth factor receptor Kit (Homo sapiens, UniProt P10721); assay: Inhibition of cKit
Outline: (§3)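 Tyrosine kinases (recombinant, His/GST-purified or commercial) measured by HTRF: 0.5 µM biotinylated peptide, ATP 10 µM to 1 mM, inhibitor in 2% DMSO, 1 h in 50 mM Hepes pH 7.4 with MgCl2, MnCl2, Na3VO4, DTT, BSA. IC50 from six-point titrations; Ki via Cheng-Prusoff.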

[13] = target: Tyrosine-protein kinase Blk (Homo sapiens, UniProt P51451)
[14] = target: Macrophage colony-stimulating factor 1 receptor (Homo sapiens, UniProt P07333); assay: Inhibition of CSF1R; outline: as §1
[15] = target: Fibroblast growth factor receptor (Homo sapiens, UniProt P22607+P11362+P22455+P21802); assay: Inhibition of FGFR; format: protein assay; outline: as §1
[16] = target: Fibroblast growth factor receptor 3 (Homo sapiens, UniProt P22607); assay: Inhibition of FGFR3; outline: as §1
[17] = target: Receptor-type tyrosine-protein kinase FLT3 (Homo sapiens, UniProt P36888); assay: Inhibition of Flt3; outline: as §1
[18] = target: Inhibitor of nuclear factor kappa-B kinase subunit beta (Homo sapiens, UniProt O14920); assay: Inhibition of IKK-beta; outline: as §2
[19] = target: Proto-oncogene tyrosine-protein kinase Src (Homo sapiens, UniProt P12931); assay: Inhibition of Src; outline: as §3
[20] = target: BDNF/NT-3 growth factors receptor (Homo sapiens, UniProt Q16620); assay: Inhibition of TrkB; outline: as §3
[21] = target: Non-receptor tyrosine-protein kinase TYK2 (Homo sapiens, UniProt P29597); assay: Inhibition of Tyk2; outline: as §3
[22] = target: Serine/threonine-protein kinase PAK 4 (Homo sapiens, UniProt O96013); assay: Inhibition of PAK4; outline: as §2
Insulin receptor = Insulin receptor (Homo sapiens, UniProt P06213)
[23] = target: High affinity nerve growth factor receptor (Homo sapiens, UniProt P04629)
[24] = target: Tyrosine-protein kinase Lck (Homo sapiens, UniProt P06239)
[25] = target: Hepatocyte growth factor receptor (Homo sapiens, UniProt P08581)
[26] = target: 3-phosphoinositide-dependent protein kinase 1 (Homo sapiens) (UniProt O15530); assay: Inhibition of PDK1
[27] = Half life in iv dosed Sprague-Dawley rat; format: ADME, organism-based; conditions: in vivo
Outline: (§4)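 Sprague-Dawley rats received 5 mg/kg intravenously. Half-life is reported in hours. AUC is total drug exposure after iv dosing, from t = 0 to t = ∞, in µg·h/mL.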

[28] = Volume of distribution at steady state in iv dosed Sprague-Dawley rat; format: ADME, organism-based; conditions: in vivo, read-out: Vss
[29] = Volume of distribution in iv dosed Sprague-Dawley rat; format: ADME, organism-based; conditions: in vivo, read-out: Vdss
[30] = AUC in iv dosed Sprague-Dawley rat; format: ADME, organism-based; conditions: plasma; outline: as §4
[31] = Plasma clearance in iv dosed Sprague-Dawley rat; format: ADME, organism-based
[32] = Half life in po dosed Sprague-Dawley rat; format: ADME, organism-based; conditions: in vivo
Outline: (§5)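 Sprague-Dawley rats were dosed orally. Oral half-life is reported in hours and Cmax as the maximum plasma concentration in µM. AUC is total oral exposure from t = 0 to t = ∞, in µg·h/mL.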

[33] = Cmax in po dosed Sprague-Dawley rat; format: ADME, organism-based; parameters: route oral; conditions: in vivo; outline: as §5
[34] = Tmax in po dosed Sprague-Dawley rat; format: ADME, organism-based; conditions: in vivo
[35] = AUC in po dosed Sprague-Dawley rat; format: ADME, organism-based; conditions: plasma; outline: as §5
[36] = Oral bioavailability in Sprague-Dawley rat; format: ADME, organism-based; conditions: in vivo
[37] = target: Mitogen-activated protein kinase 13 (Homo sapiens, UniProt O15264)
Sequence of Mitogen-activated protein kinase 13 (O15264 whole entry): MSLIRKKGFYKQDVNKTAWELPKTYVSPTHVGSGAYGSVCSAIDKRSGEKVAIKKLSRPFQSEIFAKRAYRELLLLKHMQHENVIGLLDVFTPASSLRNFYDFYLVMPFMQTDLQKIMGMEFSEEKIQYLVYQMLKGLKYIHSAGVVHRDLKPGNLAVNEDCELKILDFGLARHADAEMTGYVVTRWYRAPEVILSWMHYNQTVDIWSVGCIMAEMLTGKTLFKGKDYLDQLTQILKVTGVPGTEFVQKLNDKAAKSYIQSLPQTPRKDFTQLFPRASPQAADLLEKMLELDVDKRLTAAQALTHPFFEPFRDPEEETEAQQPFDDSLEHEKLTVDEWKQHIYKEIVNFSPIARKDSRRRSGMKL

Sequence of Activated CDC42 kinase 1 (Q07912 whole entry): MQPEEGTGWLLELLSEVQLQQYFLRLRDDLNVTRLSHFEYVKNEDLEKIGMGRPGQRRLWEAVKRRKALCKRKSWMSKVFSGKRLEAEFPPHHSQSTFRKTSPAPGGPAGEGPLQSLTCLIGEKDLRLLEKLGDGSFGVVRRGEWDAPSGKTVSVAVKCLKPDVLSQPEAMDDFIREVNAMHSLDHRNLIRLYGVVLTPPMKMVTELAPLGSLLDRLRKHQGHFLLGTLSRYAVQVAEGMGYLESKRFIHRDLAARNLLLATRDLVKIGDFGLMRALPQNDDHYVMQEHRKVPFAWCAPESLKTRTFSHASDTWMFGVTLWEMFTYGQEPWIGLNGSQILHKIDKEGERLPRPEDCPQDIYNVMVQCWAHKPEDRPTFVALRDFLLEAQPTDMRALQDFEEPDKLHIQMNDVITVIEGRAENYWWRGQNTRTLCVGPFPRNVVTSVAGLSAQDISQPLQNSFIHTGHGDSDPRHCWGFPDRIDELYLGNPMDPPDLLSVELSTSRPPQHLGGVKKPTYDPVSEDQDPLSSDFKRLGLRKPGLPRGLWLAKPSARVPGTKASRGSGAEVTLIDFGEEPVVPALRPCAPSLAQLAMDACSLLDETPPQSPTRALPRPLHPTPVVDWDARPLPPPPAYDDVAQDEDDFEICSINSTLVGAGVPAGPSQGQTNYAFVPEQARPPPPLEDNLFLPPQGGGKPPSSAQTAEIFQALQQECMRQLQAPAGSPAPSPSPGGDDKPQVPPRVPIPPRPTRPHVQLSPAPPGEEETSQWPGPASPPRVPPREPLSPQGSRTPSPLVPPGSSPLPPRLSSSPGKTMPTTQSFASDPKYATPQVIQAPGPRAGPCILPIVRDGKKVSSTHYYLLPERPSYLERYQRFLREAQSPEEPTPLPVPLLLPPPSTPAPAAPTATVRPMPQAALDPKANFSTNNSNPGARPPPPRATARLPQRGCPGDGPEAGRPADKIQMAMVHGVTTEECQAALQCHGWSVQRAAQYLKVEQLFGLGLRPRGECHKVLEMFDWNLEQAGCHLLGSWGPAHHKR
Sequence of Tyrosine-protein kinase JAK3 (P52333 whole entry): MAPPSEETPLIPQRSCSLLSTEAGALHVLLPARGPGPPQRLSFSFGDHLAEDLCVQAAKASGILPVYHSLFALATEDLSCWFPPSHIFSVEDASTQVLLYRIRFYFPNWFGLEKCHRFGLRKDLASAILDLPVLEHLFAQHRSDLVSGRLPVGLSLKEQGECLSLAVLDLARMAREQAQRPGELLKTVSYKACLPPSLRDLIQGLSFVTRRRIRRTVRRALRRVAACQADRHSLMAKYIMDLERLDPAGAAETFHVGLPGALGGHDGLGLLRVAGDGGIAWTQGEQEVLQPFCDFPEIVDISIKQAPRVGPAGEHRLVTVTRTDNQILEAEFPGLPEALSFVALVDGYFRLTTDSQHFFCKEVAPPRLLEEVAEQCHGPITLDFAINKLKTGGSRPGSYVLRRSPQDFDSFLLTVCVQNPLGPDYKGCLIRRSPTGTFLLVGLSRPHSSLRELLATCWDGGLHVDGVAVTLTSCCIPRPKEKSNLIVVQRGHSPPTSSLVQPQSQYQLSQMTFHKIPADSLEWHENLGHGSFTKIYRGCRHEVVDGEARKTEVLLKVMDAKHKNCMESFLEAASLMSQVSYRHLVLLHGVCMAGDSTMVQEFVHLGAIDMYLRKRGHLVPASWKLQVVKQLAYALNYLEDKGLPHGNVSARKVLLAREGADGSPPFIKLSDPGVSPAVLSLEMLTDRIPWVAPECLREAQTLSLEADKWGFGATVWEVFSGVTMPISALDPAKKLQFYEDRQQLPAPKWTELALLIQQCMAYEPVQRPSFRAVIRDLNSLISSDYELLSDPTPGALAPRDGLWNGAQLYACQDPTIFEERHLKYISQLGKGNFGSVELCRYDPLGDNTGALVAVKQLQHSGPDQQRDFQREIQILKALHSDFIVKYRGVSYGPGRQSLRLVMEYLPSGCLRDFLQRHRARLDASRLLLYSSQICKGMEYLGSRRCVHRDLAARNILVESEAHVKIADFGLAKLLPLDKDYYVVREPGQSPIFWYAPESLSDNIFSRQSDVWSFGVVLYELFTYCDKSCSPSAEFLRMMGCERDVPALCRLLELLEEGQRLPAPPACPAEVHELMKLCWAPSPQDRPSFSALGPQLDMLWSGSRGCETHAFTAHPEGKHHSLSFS
Sequence of Tyrosine-protein kinase Fyn (P06241 whole entry): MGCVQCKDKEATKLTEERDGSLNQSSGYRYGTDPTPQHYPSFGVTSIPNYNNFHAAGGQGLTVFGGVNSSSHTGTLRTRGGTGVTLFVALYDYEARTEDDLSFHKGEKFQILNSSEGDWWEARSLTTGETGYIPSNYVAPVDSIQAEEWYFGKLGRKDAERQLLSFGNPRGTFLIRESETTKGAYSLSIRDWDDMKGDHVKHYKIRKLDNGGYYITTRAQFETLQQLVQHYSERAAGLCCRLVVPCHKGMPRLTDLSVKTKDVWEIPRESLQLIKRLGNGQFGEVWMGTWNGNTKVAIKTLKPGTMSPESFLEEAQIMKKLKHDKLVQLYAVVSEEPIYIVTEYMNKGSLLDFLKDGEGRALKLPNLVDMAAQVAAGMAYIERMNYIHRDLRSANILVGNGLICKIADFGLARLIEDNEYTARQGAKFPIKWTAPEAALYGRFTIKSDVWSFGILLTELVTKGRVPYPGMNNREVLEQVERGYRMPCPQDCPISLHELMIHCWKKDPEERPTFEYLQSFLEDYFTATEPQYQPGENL
Sequence of Tyrosine-protein kinase JAK2 (O60674 whole entry): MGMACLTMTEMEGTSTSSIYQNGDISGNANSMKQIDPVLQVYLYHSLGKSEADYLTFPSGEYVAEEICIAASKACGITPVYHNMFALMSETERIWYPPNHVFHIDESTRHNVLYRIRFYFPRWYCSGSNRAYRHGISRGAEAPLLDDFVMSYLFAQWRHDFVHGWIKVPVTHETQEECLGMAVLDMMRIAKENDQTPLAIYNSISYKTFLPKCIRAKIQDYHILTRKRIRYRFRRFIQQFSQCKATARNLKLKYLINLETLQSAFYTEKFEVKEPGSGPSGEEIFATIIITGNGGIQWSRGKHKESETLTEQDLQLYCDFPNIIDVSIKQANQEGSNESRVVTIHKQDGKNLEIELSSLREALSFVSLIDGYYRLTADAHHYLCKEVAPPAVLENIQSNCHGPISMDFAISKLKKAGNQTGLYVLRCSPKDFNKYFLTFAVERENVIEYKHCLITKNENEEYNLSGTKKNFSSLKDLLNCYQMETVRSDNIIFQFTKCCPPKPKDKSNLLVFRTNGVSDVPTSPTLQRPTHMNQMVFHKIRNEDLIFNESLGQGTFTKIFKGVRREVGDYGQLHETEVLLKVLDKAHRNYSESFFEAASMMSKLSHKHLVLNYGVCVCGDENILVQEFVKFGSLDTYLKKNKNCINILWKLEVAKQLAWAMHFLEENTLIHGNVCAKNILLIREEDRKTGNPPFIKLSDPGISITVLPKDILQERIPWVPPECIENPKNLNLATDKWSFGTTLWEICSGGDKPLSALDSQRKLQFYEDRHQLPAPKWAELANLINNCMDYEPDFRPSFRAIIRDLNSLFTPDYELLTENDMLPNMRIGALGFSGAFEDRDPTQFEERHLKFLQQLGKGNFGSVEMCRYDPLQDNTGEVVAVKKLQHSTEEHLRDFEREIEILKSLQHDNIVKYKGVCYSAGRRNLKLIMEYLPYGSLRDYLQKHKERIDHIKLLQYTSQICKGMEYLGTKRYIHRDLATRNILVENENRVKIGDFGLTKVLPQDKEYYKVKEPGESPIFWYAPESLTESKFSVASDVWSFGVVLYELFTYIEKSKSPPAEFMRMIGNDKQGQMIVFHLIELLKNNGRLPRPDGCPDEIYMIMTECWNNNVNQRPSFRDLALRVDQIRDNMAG
Sequence of Serine/threonine-protein kinase pim-2 (Q9P1W9 whole entry): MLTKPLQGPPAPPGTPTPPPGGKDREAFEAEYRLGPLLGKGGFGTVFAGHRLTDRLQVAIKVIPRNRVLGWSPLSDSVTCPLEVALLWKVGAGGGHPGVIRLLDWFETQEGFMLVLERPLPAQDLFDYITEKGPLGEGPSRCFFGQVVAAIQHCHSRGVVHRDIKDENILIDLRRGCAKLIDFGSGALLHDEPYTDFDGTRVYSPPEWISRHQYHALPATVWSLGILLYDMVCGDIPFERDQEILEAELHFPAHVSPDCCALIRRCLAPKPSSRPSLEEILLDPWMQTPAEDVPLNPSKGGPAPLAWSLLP
Sequence of Tyrosine-protein kinase Blk (P51451 whole entry): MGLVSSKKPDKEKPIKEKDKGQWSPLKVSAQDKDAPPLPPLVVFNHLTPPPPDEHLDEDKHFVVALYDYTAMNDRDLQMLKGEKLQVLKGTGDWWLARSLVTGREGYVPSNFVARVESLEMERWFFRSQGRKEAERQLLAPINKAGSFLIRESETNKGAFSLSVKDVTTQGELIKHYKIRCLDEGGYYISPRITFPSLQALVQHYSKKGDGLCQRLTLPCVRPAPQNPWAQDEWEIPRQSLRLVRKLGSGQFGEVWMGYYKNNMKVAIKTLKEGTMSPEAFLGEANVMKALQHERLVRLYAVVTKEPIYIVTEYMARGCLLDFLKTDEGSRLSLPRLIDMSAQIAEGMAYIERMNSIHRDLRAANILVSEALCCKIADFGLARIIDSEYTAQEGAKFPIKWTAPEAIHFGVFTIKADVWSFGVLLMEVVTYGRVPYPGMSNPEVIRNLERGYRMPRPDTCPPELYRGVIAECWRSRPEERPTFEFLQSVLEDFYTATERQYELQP

CCOc1nc(NC(C)=O)cc(N)c1C#N
pKi [1]: < 6.15 | pKi (Activated CDC42 kinase 1): < 5.02 | pKi [2]: < 5.07 | pKi [3]: < 5.85 | pKi [4]: < 6.36 | pKi [5]: < 6.09 | pKi [6]: < 5.82 | pKi [7]: < 5.77 | pKi [8]: < 5.03 | pKi [9]: < 5.77 | pKi [10]: < 5.85 | pKi [11]: < 5.85 | pKi [12]: < 5.92 | pKi [13]: < 5.82

CC(=O)Nc1cc(N)c(C#N)c(-c2ccccc2)n1
pKi [1]: < 6.15 | pKi (Activated CDC42 kinase 1): < 5.02 | pKi [14]: < 5.60 | pKi [2]: < 5.07 | pKi [3]: < 5.85 | Ki [15]: > 4.7 µM | pKi [16]: < 5.72 | pKi [4]: < 6.36 | pKi [17]: < 5.60 | pKi [5]: < 6.09 | pKi [18]: < 5.49 | pKi [6]: < 5.82 | pKi [7]: < 5.77 | pKi [8]: < 5.03 | pKi [19]: < 5.72 | pKi [20]: < 5.35 | pKi [21]: < 5.72 | pKi [9]: < 5.77 | pKi [22]: < 5.26 | pKi [10]: < 5.85 | pKi [11]: < 5.85 | pKi [12]: < 5.92 | pKi [13]: < 5.82 | pKi (Insulin receptor): < 5.28 | pKi [23]: < 5.60 | pKi [24]: < 5.57 | pKi [25]: < 5.54 | pKi [26]: < 5.42

CCOc1nc(NC(=O)Cc2cc(OC)ccc2OC)cc(N)c1C#N
pKi (Activated CDC42 kinase 1): < 5.02 | pKi [2]: < 5.07 | pKi [8]: < 5.03 | half-life [27]: 84 min | Vd [28]: 1.2 L/kg | Vd [29]: 2.6 L/kg | AUC [30]: 4100 ng·h/mL | clearance [31]: 20 mL/min/kg | half-life [32]: 66 min | Cmax [33]: 310 nM | Tmax [34]: 1.98 min | AUC [35]: 110 ng·h/mL | bioavailability [36]: 2.7% | pKi [37]: < 5.16
